Results from ChEMBL document CHEMBL4145468, “Synthesis and biological evaluation of new steroidal pyridines as potential anti-prostate cancer agents” (Eur J Med Chem, 2018).

Tests used:
PC-3 = experiment: Antiproliferative activity against human PC3 cells after 72 hrs by MTT assay; format: functional, cell-based; conditions: PC-3, 72 h
Summary of the method: (§1)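 Exponentially growing cells, 4×10^3/well, attached 24 h, then medium replaced with fresh medium holding graded compound concentrations for 72 h. MTT (5 mg/mL stock) added for 4 h, formazan dissolved in DMSO, absorbance at 570 nm; IC50 calculated from dose-response data.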

ECa-109 cell line = experiment: Antiproliferative activity against human EC109 cells after 72 hrs by MTT assay; format: functional, cell-based; conditions: ECa-109, 72 h; summary of the method: as §1
MGC-803 = experiment: Antiproliferative activity against human MGC803 cells after 72 hrs by MTT assay; format: functional, cell-based; conditions: MGC-803, 72 h; summary of the method: as §1
GES1 = experiment: Antiproliferative activity against human GES-1 cells after 72 hrs by MTT assay; format: cell-based; conditions: GES1, 72 h; summary of the method: as §1
LNCaP = experiment: Antiproliferative activity against human LNCAP cells after 72 hrs by MTT assay; format: functional, cell-based; summary of the method: as §1

`CCOc1nc([C@H]2CC[C@H]3[C@@H]4CC=C5C[C@@H](O)CC[C@]5(C)[C@H]4CC[C@]23C)cc(-c2ccc(C)cc2)c1C#N` showed an IC50 (PC-3) of over 32 µM, an IC50 (ECa-109 cell line) of over 32 µM and an IC50 (MGC-803) of over 32 µM. It also gave an IC50 (GES1) of over 32 µM.

Compound `CCOc1cc(-c2ccco2)cc([C@H]2CC[C@H]3[C@@H]4CC=C5C[C@@H](O)CC[C@]5(C)[C@H]4CC[C@]23C)n1` has an IC50 (PC-3) of 10.8 µM, an IC50 (ECa-109 cell line) of 26.2 µM and an IC50 (MGC-803) of 26.1 µM. For the same compound, the IC50 (GES1) was over 32 µM.

`C[C@]12CC[C@H](O)CC1=CC[C@@H]1[C@@H]2CC[C@]2(C)C(c3cccnc3)=CC[C@@H]12` [ABIRATERONE] showed an IC50 (PC-3) of 5.94 µM, an IC50 (ECa-109 cell line) of over 32 µM and an IC50 (MGC-803) of 7.72 µM. It also gave an IC50 (GES1) of 13.1 µM and an IC50 (LNCaP) of 3.29 µM.

In the case of `CCOc1cc(-c2cccs2)cc([C@H]2CC[C@H]3[C@@H]4CC=C5C[C@@H](O)CC[C@]5(C)[C@H]4CC[C@]23C)n1`, the IC50 (PC-3) is reported as 15.3 µM, the IC50 (ECa-109 cell line) is reported as 17.6 µM and the IC50 (MGC-803) is reported as over 32 µM. For the same compound, the IC50 (GES1) was over 32 µM.

With `CCOc1cc(-c2ncccc2Br)cc([C@H]2CC[C@H]3[C@@H]4CC=C5C[C@@H](O)CC[C@]5(C)[C@H]4CC[C@]23C)n1` the IC50 (PC-3) was 13.4 µM, the IC50 (ECa-109 cell line) was over 32 µM and the IC50 (MGC-803) was 25.8 µM. The IC50 (GES1) was over 32 µM.

`CCOc1nc([C@H]2CC[C@H]3[C@@H]4CC=C5C[C@@H](O)CC[C@]5(C)[C@H]4CC[C@]23C)cc(-c2ccsc2)c1C#N` gave an IC50 (PC-3) of 12.2 µM, an IC50 (ECa-109 cell line) of 10.6 µM and an IC50 (MGC-803) of 22.3 µM. For the same compound, the IC50 (GES1) was 30.1 µM.

For `CCOc1cc(-c2ccc(Cl)cc2)cc([C@H]2CC[C@H]3[C@@H]4CC=C5C[C@@H](O)CC[C@]5(C)[C@H]4CC[C@]23C)n1`, the IC50 (PC-3) was over 32 µM, the IC50 (ECa-109 cell line) was over 32 µM and the IC50 (MGC-803) was 19.2 µM. It also gave an IC50 (GES1) of over 32 µM.

`CCOc1cc(-c2ccccc2)cc([C@H]2CC[C@H]3[C@@H]4CC=C5C[C@@H](O)CC[C@]5(C)[C@H]4CC[C@]23C)n1` was tested, and the IC50 (PC-3) was 31.1 µM, the IC50 (ECa-109 cell line) was over 32 µM and the IC50 (MGC-803) was over 32 µM. It also gave an IC50 (GES1) of over 32 µM.

`CCOc1cc(-c2cc(F)cc(F)c2)cc([C@H]2CC[C@H]3[C@@H]4CC=C5C[C@@H](O)CC[C@]5(C)[C@H]4CC[C@]23C)n1` was tested, and the IC50 (PC-3) was 16.5 µM, the IC50 (ECa-109 cell line) was over 32 µM and the IC50 (MGC-803) was over 32 µM. For the same compound, the IC50 (GES1) was over 32 µM.

Compound `CCOc1nc([C@H]2CC[C@H]3[C@@H]4CC=C5C[C@@H](O)CC[C@]5(C)[C@H]4CC[C@]23C)cc(-c2cccc([N+](=O)[O-])c2)c1C#N` has an IC50 (PC-3) of 7.77 µM, an IC50 (ECa-109 cell line) of 27.6 µM and an IC50 (MGC-803) of 13.1 µM. It also gave an IC50 (GES1) of over 32 µM.

`CCOc1nc([C@H]2CC[C@H]3[C@@H]4CC=C5C[C@@H](O)CC[C@]5(C)[C@H]4CC[C@]23C)cc(-c2ccc(S(C)(=O)=O)cc2)c1C#N` was tested, and the IC50 (PC-3) was over 32 µM, the IC50 (ECa-109 cell line) was over 32 µM and the IC50 (MGC-803) was over 32 µM. It also gave an IC50 (GES1) of over 32 µM.

Compound `CCOc1cc(-c2ccc(Br)cc2)cc([C@H]2CC[C@H]3[C@@H]4CC=C5C[C@@H](O)CC[C@]5(C)[C@H]4CC[C@]23C)n1` has an IC50 (PC-3) of over 32 µM, an IC50 (ECa-109 cell line) of over 32 µM and an IC50 (MGC-803) of over 32 µM. For the same compound, the IC50 (GES1) was over 32 µM.

Work on `CCOc1nc([C@H]2CC[C@H]3[C@@H]4CC=C5C[C@@H](O)CC[C@]5(C)[C@H]4CC[C@]23C)cc(-c2ccc(Br)cc2)c1C#N` yielded an IC50 (PC-3) of 13.7 µM, an IC50 (ECa-109 cell line) of over 32 µM and an IC50 (MGC-803) of over 32 µM. For the same compound, the IC50 (GES1) was over 32 µM.

`CCOc1nc([C@H]2CC[C@H]3[C@@H]4CC=C5C[C@@H](O)CC[C@]5(C)[C@H]4CC[C@]23C)cc(-c2cccnc2)c1C#N` showed an IC50 (PC-3) of 5.84 µM, an IC50 (ECa-109 cell line) of 2.84 µM and an IC50 (MGC-803) of 14.7 µM. The IC50 (GES1) was over 32 µM and the IC50 (LNCaP) was 5.18 µM.

`CCOc1nc([C@H]2CC[C@H]3[C@@H]4CC=C5C[C@@H](O)CC[C@]5(C)[C@H]4CC[C@]23C)cc(-c2ccc(F)cc2)c1C#N` gave an IC50 (PC-3) of over 32 µM, an IC50 (ECa-109 cell line) of over 32 µM and an IC50 (MGC-803) of over 32 µM. It also gave an IC50 (GES1) of over 32 µM.

`CCOc1nc([C@H]2CC[C@H]3[C@@H]4CC=C5C[C@@H](O)CC[C@]5(C)[C@H]4CC[C@]23C)cc(-c2ccccc2)c1C#N` showed an IC50 (PC-3) of 4.39 µM, an IC50 (ECa-109 cell line) of 13.3 µM and an IC50 (MGC-803) of 15.8 µM. The IC50 (GES1) was 7.8 µM.

For `CCOc1cc(-c2ccncc2)cc([C@H]2CC[C@H]3[C@@H]4CC=C5C[C@@H](O)CC[C@]5(C)[C@H]4CC[C@]23C)n1`, the IC50 (PC-3) was 6.37 µM, the IC50 (ECa-109 cell line) was 16.6 µM and the IC50 (MGC-803) was 4.48 µM. The IC50 (GES1) was 15.7 µM.

With `CCOc1cc(-c2ccc(C)cc2)cc([C@H]2CC[C@H]3[C@@H]4CC=C5C[C@@H](O)CC[C@]5(C)[C@H]4CC[C@]23C)n1` the IC50 (PC-3) was over 32 µM, the IC50 (ECa-109 cell line) was over 32 µM and the IC50 (MGC-803) was over 32 µM. It also gave an IC50 (GES1) of over 32 µM.

`CCOc1nc([C@H]2CC[C@H]3[C@@H]4CC=C5C[C@@H](O)CC[C@]5(C)[C@H]4CC[C@]23C)cc(-c2cccc(Br)c2)c1C#N` showed an IC50 (PC-3) of 9.42 µM, an IC50 (ECa-109 cell line) of over 32 µM and an IC50 (MGC-803) of 28.5 µM. The IC50 (GES1) was 21.9 µM.

For `CCOc1nc([C@H]2CC[C@H]3[C@@H]4CC=C5C[C@@H](O)CC[C@]5(C)[C@H]4CC[C@]23C)cc(-c2ccc(Cl)cc2)c1C#N`, the IC50 (PC-3) was 10.4 µM, the IC50 (ECa-109 cell line) was over 32 µM and the IC50 (MGC-803) was over 32 µM. For the same compound, the IC50 (GES1) was over 32 µM.

Work on `CCOc1cc(-c2cccnc2)cc([C@H]2CC[C@H]3[C@@H]4CC=C5C[C@@H](OC(C)=O)CC[C@]5(C)[C@H]4CC[C@]23C)n1` yielded an IC50 (PC-3) of 6.97 µM, an IC50 (ECa-109 cell line) of over 32 µM and an IC50 (MGC-803) of over 32 µM. The IC50 (GES1) was over 32 µM and the IC50 (LNCaP) was 27.9 µM.

Work on `CCOc1cc(-c2ccc(C#N)cc2)cc([C@H]2CC[C@H]3[C@@H]4CC=C5C[C@@H](O)CC[C@]5(C)[C@H]4CC[C@]23C)n1` yielded an IC50 (PC-3) of 24.6 µM, an IC50 (ECa-109 cell line) of over 32 µM and an IC50 (MGC-803) of 23.7 µM. For the same compound, the IC50 (GES1) was over 32 µM.

`CCOc1cc(-c2ccc(F)cc2)cc([C@H]2CC[C@H]3[C@@H]4CC=C5C[C@@H](O)CC[C@]5(C)[C@H]4CC[C@]23C)n1` was tested, and the IC50 (PC-3) was over 32 µM, the IC50 (ECa-109 cell line) was over 32 µM and the IC50 (MGC-803) was over 32 µM. For the same compound, the IC50 (GES1) was over 32 µM.

`CCOc1cc(-c2cccc(Br)c2)cc([C@H]2CC[C@H]3[C@@H]4CC=C5C[C@@H](O)CC[C@]5(C)[C@H]4CC[C@]23C)n1` gave an IC50 (PC-3) of 21.7 µM, an IC50 (ECa-109 cell line) of over 32 µM and an IC50 (MGC-803) of over 32 µM. It also gave an IC50 (GES1) of over 32 µM.

`CCOc1cc(-c2ccc(S(C)(=O)=O)cc2)cc([C@H]2CC[C@H]3[C@@H]4CC=C5C[C@@H](O)CC[C@]5(C)[C@H]4CC[C@]23C)n1` gave an IC50 (PC-3) of over 32 µM, an IC50 (ECa-109 cell line) of 31.3 µM and an IC50 (MGC-803) of over 32 µM. The IC50 (GES1) was over 32 µM.

With `CCOc1nc([C@H]2CC[C@H]3[C@@H]4CC=C5C[C@@H](O)CC[C@]5(C)[C@H]4CC[C@]23C)cc(-c2cccs2)c1C#N` the IC50 (PC-3) was 6.98 µM, the IC50 (ECa-109 cell line) was 9.84 µM and the IC50 (MGC-803) was 23.6 µM. It also gave an IC50 (GES1) of over 32 µM.

`CCOc1nc([C@H]2CC[C@H]3[C@@H]4CC=C5C[C@@H](O)CC[C@]5(C)[C@H]4CC[C@]23C)cc(-c2cc(F)cc(F)c2)c1C#N` gave an IC50 (PC-3) of 6.99 µM, an IC50 (ECa-109 cell line) of 20 µM and an IC50 (MGC-803) of 12.3 µM. For the same compound, the IC50 (GES1) was over 32 µM.
